For series [1], the system named is H4IIE cells. In words: CeeTox membrane toxicity. To be noted: 24 hr, α-GST leakage.
Series [2] concerns Intracellular glutathione (GSH). Briefly: CeeTox intracellular glutathione. The conditions noted are these: H4IIE cells.
The test system of a further series is Caspase 3. In words: CeeTox apoptosis. In kind it is cell-based, rat. To be noted: H4IIE cells; for Caspase 3 Activity (Index/Dose): dose: dose at which the index was seen; for Caspase 3 Activity (Index/Dose): index: index of RFU.
Another series relates to 8-Isoprostane (8-ISO). In words: CeeTox lipid peroxidation measured as 8-isoprostane. To be noted: H4IIE cells, 8-ISO score.
Series [3] has as its system H4IIE cells. Briefly: CeeTox cell mass. The conditions noted are these: 24 hr.
In series [4] the test system is H4IIE cells. Briefly: CeeTox cellular ATP content. To be noted: 24 hr.
Series [5] concerns H4IIE cells. In words: CeeTox analysis composite. Format: cell-based, rat. The conditions noted are these: for TC50 for all general toxicity measures (range over endpoints): range across CeeTox endpoints.
The subject of series [6] is H4IIE cells. In kind it is cell-based. To be noted: 24 hr.
The subject of a further series is S. typhimurium TA989. Briefly: Ames test for mutagenicity, frame-shift strain. The conditions noted are these: first TA98 column; for TA98+S9: with S9, up to 10 μM; for TA98−S9: without S9, up to 10 μM. In kind it is cell-based. (In general: The Ames test uses bacterial strains that need an amino acid and regain growth without it when mutated back.)
For the next series, the system named is P-glycoprotein (PgP). In words: P-glycoprotein. In kind it is cell-based, rat. The conditions noted are these: H4IIE cells, MTT, 24 hr, single exposure concentration (20 or 50 μM), without CSA.
The next series concerns the target CYP2C19 (Homo sapiens, UniProt P33261). In words: Cloe Screen Cytochrome P450 Inhibition assay. In kind it is in vitro ADME.
The target in another series is CYP3A4 (Homo sapiens, UniProt P08684). In words: Cloe Screen Cytochrome P450 Inhibition assay. In kind it is in vitro ADME.
The next series concerns the target CYP2D6 (Homo sapiens, UniProt P10635). Briefly: Cloe Screen Cytochrome P450 Inhibition assay. Format: in vitro ADME. The gist of the method:
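Run blinded. […] Metabolite formation was monitored by LC-MS/MS. IC50 was calculated from the decrease in metabolite formation relative to vehicle control. Quinidine served as positive control inhibitor.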

For the next series, the target named is CYP2C9 (Homo sapiens, UniProt P11712). In words: Cloe Screen Cytochrome P450 Inhibition assay. Format: in vitro ADME.
The next series has as its target T1, CYP1A2 (Homo sapiens, UniProt P05177).
T1 sequence (P05177 1-516): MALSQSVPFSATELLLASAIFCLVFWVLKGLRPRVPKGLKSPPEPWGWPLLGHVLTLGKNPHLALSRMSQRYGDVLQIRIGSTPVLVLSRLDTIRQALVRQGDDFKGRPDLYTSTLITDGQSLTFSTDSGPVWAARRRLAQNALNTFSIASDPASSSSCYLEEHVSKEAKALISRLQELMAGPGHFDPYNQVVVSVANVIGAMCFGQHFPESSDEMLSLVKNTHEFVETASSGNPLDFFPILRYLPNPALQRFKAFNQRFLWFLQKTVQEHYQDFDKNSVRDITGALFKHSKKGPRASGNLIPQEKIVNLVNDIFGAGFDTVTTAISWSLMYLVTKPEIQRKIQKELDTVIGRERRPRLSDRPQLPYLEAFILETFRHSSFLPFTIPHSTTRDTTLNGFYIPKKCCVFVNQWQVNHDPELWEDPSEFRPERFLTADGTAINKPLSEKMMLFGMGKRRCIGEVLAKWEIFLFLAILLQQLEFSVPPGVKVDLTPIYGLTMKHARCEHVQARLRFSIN
In words: Cloe Screen Cytochrome P450 Inhibition assay. In kind it is in vitro ADME.

The test system of another series is P-glycoprotein (MDR1). In words: BBB penetration. In kind it is in vitro ADME, canine. The conditions noted are these: dog, MDCK-MDR1. The gist of the method: (§1)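 MDCK cells transfected with human MDR1 (P-gp) were grown to a confluent monolayer over 4 days. Test compound was added apically, and A→B transport was followed over 60 min; B→A transport was also measured. Compound on each side was quantified by GC/MS. Papp was calculated for both directions, and efflux ratio = Papp B→A/Papp A→B. High BBB potential: Papp A→B ≥3.0×10⁻⁶ cm/s and efflux <3.0.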

Another series relates to MDR1-MDCK cells. In words: BBB penetration. The conditions noted are these: classification from Papp A→B and efflux. In kind it is in vitro ADME, canine. The gist of the method: as §1
The next series concerns mouse cortical neurons. Briefly: Cortical neuron glutamate excitotoxicity neuroprotection assay. In kind it is cell-based. To be noted: tested at 0.1 μM.
Another series has as its system HT22 cells. In words: In vitro ischemia assay. Format: cell-based. The conditions noted are these: Mus musculus, HT-22, read-out: HT22 EC50 (nM). In a few lines:
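Mouse HT22 hippocampal cells were grown in DMEM with 10 % FCS and seeded at 5×10^3 cells/well. Next day, medium was changed to DMEM with 7.5 % dialyzed FCS, and cells were exposed to 20 µM iodoacetic acid with or without varying test compound concentrations for 2 h. Medium was then replaced with compound-containing medium without IAA for 20 h. Viability was read by MTT (5 µg/ml, 4 h, 37 °C), solubilized in DMF/SDS pH 4.7, A570.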

Like-named read-outs stand apart in the source and are kept apart here. Some results are limits rather than exact numbers.

CYP3A4, sequence (P08684 2-503): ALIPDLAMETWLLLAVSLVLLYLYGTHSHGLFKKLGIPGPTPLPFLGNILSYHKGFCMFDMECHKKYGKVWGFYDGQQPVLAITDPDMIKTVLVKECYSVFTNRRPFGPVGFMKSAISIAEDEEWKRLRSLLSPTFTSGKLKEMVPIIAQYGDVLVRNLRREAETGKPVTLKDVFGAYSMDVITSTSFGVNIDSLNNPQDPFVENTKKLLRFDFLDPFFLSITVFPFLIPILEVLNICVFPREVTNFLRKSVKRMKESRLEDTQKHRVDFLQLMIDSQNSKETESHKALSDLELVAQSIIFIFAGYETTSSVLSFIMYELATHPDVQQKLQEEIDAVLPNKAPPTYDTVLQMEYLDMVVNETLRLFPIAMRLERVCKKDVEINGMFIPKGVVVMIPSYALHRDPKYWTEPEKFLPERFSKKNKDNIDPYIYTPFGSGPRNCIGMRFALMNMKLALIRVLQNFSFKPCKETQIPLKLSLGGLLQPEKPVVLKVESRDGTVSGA
CYP2D6, sequence (P10635 whole entry): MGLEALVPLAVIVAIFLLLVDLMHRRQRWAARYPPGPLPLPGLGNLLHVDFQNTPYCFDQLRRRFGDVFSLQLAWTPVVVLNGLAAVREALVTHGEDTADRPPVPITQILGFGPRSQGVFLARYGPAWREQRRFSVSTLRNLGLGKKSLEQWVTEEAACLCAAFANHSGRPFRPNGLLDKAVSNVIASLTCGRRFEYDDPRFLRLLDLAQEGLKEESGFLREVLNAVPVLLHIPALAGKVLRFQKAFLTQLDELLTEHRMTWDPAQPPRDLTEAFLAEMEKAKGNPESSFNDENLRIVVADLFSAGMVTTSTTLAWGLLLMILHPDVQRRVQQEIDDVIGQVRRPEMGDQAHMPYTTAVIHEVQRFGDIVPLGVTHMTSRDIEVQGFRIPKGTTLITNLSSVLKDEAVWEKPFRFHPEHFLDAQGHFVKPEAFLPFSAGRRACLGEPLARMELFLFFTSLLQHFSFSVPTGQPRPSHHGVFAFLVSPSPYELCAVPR
CYP2C9, sequence (P11712 whole entry): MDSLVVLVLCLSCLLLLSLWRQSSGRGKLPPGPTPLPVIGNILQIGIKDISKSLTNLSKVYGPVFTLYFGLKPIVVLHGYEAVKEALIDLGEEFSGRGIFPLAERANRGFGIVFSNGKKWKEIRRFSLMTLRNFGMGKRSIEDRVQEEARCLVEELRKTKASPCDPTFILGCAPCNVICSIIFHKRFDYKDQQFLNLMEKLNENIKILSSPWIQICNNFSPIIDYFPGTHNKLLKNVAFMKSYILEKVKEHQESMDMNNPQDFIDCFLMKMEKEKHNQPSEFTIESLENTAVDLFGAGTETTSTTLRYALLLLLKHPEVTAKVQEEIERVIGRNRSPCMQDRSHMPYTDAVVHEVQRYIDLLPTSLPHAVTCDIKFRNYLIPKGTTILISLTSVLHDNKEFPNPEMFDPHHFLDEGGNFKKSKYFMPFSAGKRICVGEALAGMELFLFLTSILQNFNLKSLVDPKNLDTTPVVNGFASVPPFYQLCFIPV
CYP2C19, sequence (P33261 whole entry): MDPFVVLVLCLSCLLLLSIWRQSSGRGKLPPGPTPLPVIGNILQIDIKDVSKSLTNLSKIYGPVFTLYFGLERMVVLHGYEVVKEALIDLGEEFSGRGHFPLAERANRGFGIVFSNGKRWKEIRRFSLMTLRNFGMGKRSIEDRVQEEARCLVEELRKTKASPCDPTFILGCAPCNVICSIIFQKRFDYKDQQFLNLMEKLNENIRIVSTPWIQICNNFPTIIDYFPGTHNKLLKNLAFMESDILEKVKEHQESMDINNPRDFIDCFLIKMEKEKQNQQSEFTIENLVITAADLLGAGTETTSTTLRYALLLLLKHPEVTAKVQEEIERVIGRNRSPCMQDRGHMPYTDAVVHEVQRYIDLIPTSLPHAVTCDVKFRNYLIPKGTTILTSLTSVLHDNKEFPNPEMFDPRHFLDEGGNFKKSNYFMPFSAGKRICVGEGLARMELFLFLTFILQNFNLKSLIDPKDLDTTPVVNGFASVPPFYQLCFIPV

Take `CC[C@@]1(O)C(=O)OCc2c1cc1n(c2=O)Cc2cc3ccccc3nc2-1` [CAMPTOTHECIN, camptothecin, reference compound]: the “MemTox TC50” value with H4IIE cells [1] was greater than 300 µM. Also, in the series with H4IIE cells [1] (listed as camptothecin), the “MemTox TC50 (μM)” value is reported as “not affected”. Moreover, the “Total GSH TC50” value in series [2] was found to be 5.0 µM. For the same molecule, in the series on Caspase 3, the “Caspase 3 Activity (Index/Dose): dose” value came to 100 and the “Caspase 3 Activity (Index/Dose): index” value was 3 (400–600 = 3). For the same molecule, the “Membrane Lipid Peroxidation” value in the series with 8-Isoprostane (8-ISO) was 1 (1 = Modest increase with maximum values ≤ 15 pg/mL). Besides, in the series with H4IIE cells [3], the “Cell Mass TC50” value was 3.0 µM. The “ATP TC50” value in the series with H4IIE cells [4] was 5.0 µM. Also, the “TC50 for all general toxicity measures (range over endpoints)” value (“TC50 … (range over endpoints)” below) in the series with H4IIE cells [5] (H4IIE cells, 24 hr) was in the range of 3.0 to 5.0 µM. In the series with H4IIE cells [5] (per standard CeeTox criteria), the “Ctox ranking group: probability of in vivo toxic effects” value is “high probability (1–20 high probability)”. Further, in the series with H4IIE cells [6], the “MTT TC50” value was determined as 3.2 µM.
For orientation: IC50 means the concentration at which inhibition is half-maximal. Consider `O=c1c(O)c(-c2ccc(O)c(O)c2)oc2c1ccc1ccccc12` [CSMC-6, 3,3',4'-trihydroxy alpha-naphthoflavone], for which the “MemTox TC50” value in the series on H4IIE cells [1] came out at 282 µM. Moreover, in series [2], the “Total GSH TC50” value worked out at 87 µM. The “TA98+S9” value with S. typhimurium TA989 is given as “Negative (Not mutagenic < 10 μM (NEGATIVE))”. In the series with S. typhimurium TA989, the “TA98−S9” value is on record as “Negative (Not mutagenic < 10 μM (NEGATIVE))”. The “% Control(Compound)” value in the series with P-glycoprotein (PgP) was 68.3 % Control. In addition, the “Membrane Lipid Peroxidation” value in the series on 8-Isoprostane (8-ISO) came out at 0. In addition, the IC50 at CYP2C19 (read-out: CYP2C19 IC50, human liver microsomes, substrate head: Midazolam) is greater than 10 µM; at CYP3A4 (read-out: CYP3A4 IC50, human liver microsomes, substrate head: Mephenytoin), greater than 10 µM; on CYP2D6 (read-out: CYP2D6 IC50, human liver microsomes, substrate DextroM), greater than 10 µM; on CYP2C9 (read-out: CYP2C9 IC50, human liver microsomes, substrate Tolbutamide), greater than 10 µM. Moreover, the “Cell Mass TC50” value in the series with H4IIE cells [3] came to 80 µM. For the same molecule, in the series with H4IIE cells [4], the “ATP TC50” value was 81 µM. Further, in the series with H4IIE cells [5] (H4IIE cells, 24 hr, lowest of the CeeTox endpoints), the “minimum TC50” value amounted to 71 µM. For the same molecule, the “TC50 … (range over endpoints)” value with H4IIE cells [5] (H4IIE cells, 24 hr) lay within 71 to 282 µM. In addition, the “MTT TC50” value with H4IIE cells [6] came out at 71 µM.
In general, Papp A→B refers to the apparent permeability from the apical to the basolateral side of a cell layer. A low value points to slow passage. For orientation: efflux ratio means the permeability from basolateral to apical divided by that in the opposite direction, in the common usage. `CCCc1ccc2oc(-c3ccc(O)c(O)c3)c(O)c(=O)c2c1` [CSMC-13, 6-propyl-3,3',4'-trihydroxy flavone]: the “MemTox TC50” value in the series on H4IIE cells [1] was greater than 300 µM. The “Total GSH TC50” value in [2] came to 252 µM. The “Caspase 3 Activity (Index/Dose): dose” value in the series on Caspase 3 worked out at 100. Further, in the series on Caspase 3, the “Caspase 3 Activity (Index/Dose): index” value was 1 (0–200 = 1). In addition, the IC50 was greater than 25 µM on CYP1A2; greater than 10 µM on CYP2C19; greater than 10 µM at CYP3A4; greater than 10 µM at CYP2D6; greater than 10 µM on CYP2C9. For the same molecule, in the series on S. typhimurium TA989, the “TA98+S9” value was “Negative (Not mutagenic < 10 μM (NEGATIVE))”. The “TA98−S9” value in the series with S. typhimurium TA989 was “Negative (Not mutagenic < 10 μM (NEGATIVE))”. Also, in the series on P-glycoprotein (PgP), the “% Control(Compound)” value is listed as 87.9 % Control. In addition, the “Membrane Lipid Peroxidation” value in the series with 8-Isoprostane (8-ISO) was 2 (2 = Concentration related increase with maximum values ≥ 15 pg/mL). The “Cell Mass TC50” value in the series on H4IIE cells [3] turned out to be 78 µM. Also, in the series on H4IIE cells [4], the “ATP TC50” value stood at 58 µM. In the series on P-glycoprotein (MDR1), this molecule gave a Papp A→B at 60 min of 0.1 ×10⁻⁶ cm/s. In the series on P-glycoprotein (MDR1), the efflux ratio at 60 min turned out to be 1. The “BBB Potential” value in the series on MDR1-MDCK cells is listed as “low”. The “MTT TC50” value in the series on H4IIE cells [6] was determined as 83 µM.
For the molecule `O=c1cc(-c2cc(O)c(O)c(O)c2)oc2ccccc12` [CSMC-19, 3',4',5'-trihydroxyflavone], the “MemTox TC50” value in the series on H4IIE cells [1] was greater than 300 µM. Moreover, the “Total GSH TC50” value in series [2] is greater than 300 µM. Further, in the series with Caspase 3, the “Caspase 3 Activity (Index/Dose): dose” value is listed as 300. Moreover, the “Caspase 3 Activity (Index/Dose): index” value in the series on Caspase 3 is on record as 1 (0–200 = 1). Besides, the half-maximal inhibitory concentration (IC50) was greater than 25 µM on CYP1A2; greater than 10 µM on CYP2C19; greater than 10 µM on CYP3A4; greater than 10 µM on CYP2D6; greater than 10 µM at CYP2C9. Further, in the series with S. typhimurium TA989, the “TA98+S9” value is given as “Negative (Not mutagenic < 10 μM (NEGATIVE))”. For the same molecule, the “TA98−S9” value with S. typhimurium TA989 is given as “Negative (Not mutagenic < 10 μM (NEGATIVE))”. The “% Control(Compound)” value in the series with P-glycoprotein (PgP) is given as 88.4 % Control. Further, the “Membrane Lipid Peroxidation” value in the series with 8-Isoprostane (8-ISO) is on record as 2 (2 = Concentration related increase with maximum values ≥ 15 pg/mL). Further, the “Cell Mass TC50” value with H4IIE cells [3] is greater than 300 µM. Further, the “ATP TC50” value with H4IIE cells [4] turned out to be 256 µM. Moreover, the Papp A→B at 60 min in the series on P-glycoprotein (MDR1) was 105 ×10⁻⁶ cm/s. Also, the efflux ratio at 60 min with P-glycoprotein (MDR1) turned out to be 0.01. Besides, in the series with H4IIE cells [6], the “MTT TC50” value was greater than 300 µM.
Broadly, the EC50 is the concentration needed to bring the measured effect to its halfway point. For `O=c1c(O)c(-c2ccc(O)c(O)c2)oc2cc(O)ccc12` [Fisetin, 3,3',4',7-tetrahydroxyflavone, reference compound], the “Neuroprotection of mouse cortical neurons against glutamate” value in the series with mouse cortical neurons is listed as “did not confer neuroprotection”. Also, the EC50 in the series on HT22 cells worked out at 4000 nM. Further, in the series on P-glycoprotein (MDR1), the Papp A→B at 60 min amounted to 2.96 ×10⁻⁶ cm/s and the efflux ratio at 60 min is 0.7. Also, in the series on MDR1-MDCK cells, the “BBB Potential” value is recorded as “low”.
In the case of `C=C(C)[C@H]1Cc2c(ccc3c2O[C@@H]2COc4cc(OC)c(OC)cc4[C@@H]2C3=O)O1` [ROTENONE, rotenone, reference compound], the “MemTox TC50” value with H4IIE cells [1] is 3.88 µM. The “Total GSH TC50” value in series [2] amounted to 0.03 µM. For the same molecule, the “Membrane Lipid Peroxidation” value with 8-Isoprostane (8-ISO) was 2 (2 = Concentration related increase with maximum values ≥ 15 pg/mL). Besides, the “Cell Mass TC50” value in the series on H4IIE cells [3] is 0.09 µM. The “ATP TC50” value with H4IIE cells [4] turned out to be 0.05 µM. In addition, in the series on H4IIE cells [5] (H4IIE cells, 24 hr), the “TC50 … (range over endpoints)” value lay in the range of 0.05 to 3.88 µM. The “MTT TC50” value with H4IIE cells [6] is 0.19 µM.

For the origin of these results see paper PMC3653324 (Translational stroke research, 2012).
